ChEMBL document CHEMBL1124579, “7-Heteroaryl-1,2,3,5-tetrahydroimidazo[2,1-b]quinazolin -2(1H)-one derivatives with cardiac stimulant activity” (J Med Chem, 1989)

How the values were obtained:
Canis familiaris [1] = assay: Percent increase in dP/dtmax (positive inotropic activity) in anesthetized dog after administration of 50 ug/kg Intravenously; format: functional, Canis lupus familiaris
Summary of the method: (§1)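 Anesthetized dog with a catheter-tip transducer passed into the left ventricle via the carotid artery. LV pressure is differentiated to give dP/dtmax, the contractility index. There is 0.75 h equilibration after surgery. The compound is given iv in 0.9% saline (4 mL), 0.5 h after the standard agent (50 μg/kg). The cycle is repeated once control levels return, at least 0.5 h apart. The result is the % increase in dP/dtmax.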

Canis familiaris [2] = assay: Relative inotropic response (50 umg/kg Intravenously) to that of 4-[4-[2-(1,1-dioxo-2-isothiazolidinyl)ethyl]-1-piperidinyl]-6,7-dimethoxyquinazoline […], in dog; format: functional, Canis lupus familiaris
Summary of the method: (§2)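 Anesthetized dog with a left-ventricular catheter introduced via the carotid artery; dP/dtmax is derived from LV pressure. The standard quinazoline (50 μg/kg iv) is given first, then the test compound iv in saline 0.5 h later, in the same dog. Relative potency = (% increase in dP/dtmax to drug ÷ % increase to standard) × (dose standard ÷ dose drug).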

Canis familiaris [3] = assay: Percent increase in dP/dtmax (positive inotropic activity) in anesthetized dog after administration of 250 ug/kg Intravenously; format: functional, Canis lupus familiaris; summary of the method: as §1
Canis familiaris [4] = assay: Percent increase in dP/dtmax (positive inotropic activity) in anesthetized dog after administration of 10 micro mg/kg Intravenously; format: functional, Canis lupus familiaris; summary of the method: as §1
Canis familiaris [5] = assay: Cardiac contractility (decrease in the QA interval) in conscious dog 1 hour after oral administration (dose 1 mg/kg); format: functional, Canis lupus familiaris
Summary of the method: (§3)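 Conscious dogs; the test substance is given by gavage as a solution. The QA interval is the time from the ECG R wave to the upstroke of the arterial pressure pulse, measured by computer. It is recorded every 0.16 h from 0.5 h before dosing to 4 h after. Each point is the mean of six consecutive sets, each averaged over 8 s. The result is the change from the mean predose value.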

Canis familiaris [6] = assay: Cardiac contractility (decrease in the QA interval) in conscious dog, 3 hours after oral administration (dose 1 mg/kg); format: functional, Canis lupus familiaris; summary of the method: as §3
Canis familiaris [7] = assay: Relative inotropic response (10 ug/kg Intravenously) to that of 4-[4-[2-(1,1-dioxo-2-isothiazolidinyl)ethyl]-1-piperidinyl]-6,7-dimethoxyquinazoline (5- ug/kg), in dog; format: functional, Canis lupus familiaris; summary of the method: as §2
Canis familiaris [8] = assay: Relative inotropic response (50 micro mg/kg Intravenously) to that of 4-[4-[2-(1,1-dioxo-2-isothiazolidinyl)ethyl]-1-piperidinyl]-6,7-dimethoxyquinazoline (5- ug/kg), in dog; format: functional, Canis lupus familiaris; summary of the method: as §2
Canis familiaris [9] = assay: Relative inotropic response (20 micro mg/kg Intravenously) to that of 4-[4-[2-(1,1-dioxo-2-isothiazolidinyl)ethyl]-1-piperidinyl]-6,7-dimethoxyquinazoline (5- ug/kg), in dog; format: functional, Canis lupus familiaris; summary of the method: as §2
Canis familiaris [10] = assay: Percent increase in dP/dtmax (positive inotropic activity) in anesthetized dog after administration of 20 ug/kg Intravenously; format: functional, Canis lupus familiaris; summary of the method: as §1
Canis familiaris [11] = assay: Cardiac contractility (decrease in the QA interval) in conscious dog 1 hour after oral administration (dose 0.125 mg/kg); format: functional, Canis lupus familiaris; summary of the method: as §3
Canis familiaris [12] = assay: Cardiac contractility (decrease in the QA interval) in conscious dog, 3 hours after oral administration (dose 0.125 mg/kg); format: functional, Canis lupus familiaris; summary of the method: as §3
Canis familiaris [13] = assay: Relative inotropic response (50 ug/kg Intravenously) to that of 4-[4-[2-(1,1-dioxo-2-isothiazolidinyl)ethyl]-1-piperidinyl]-6,7-dimethoxyquinazoline […], in dog; format: functional, Canis lupus familiaris; summary of the method: as §2
Canis familiaris [14] = assay: Percent increase in dP/dtmax of positive inotropic activity in conscious dog after administration of 100 ug/kg orally
Canis familiaris [15] = assay: Cardiac contractility (decrease in the QA interval) in conscious dog, 3 hours after oral administration (dose 0.1 mg/kg); format: functional, Canis lupus familiaris; summary of the method: as §3
Canis familiaris [16] = assay: Percent increase in dP/dtmax of positive inotropic activity in conscious dog after administration of 25 ug/kg orally
Canis familiaris [17] = assay: Cardiac contractility (decrease in the QA interval) in conscious dog 1 hour after oral administration (dose 0.1 mg/kg); format: functional, Canis lupus familiaris; summary of the method: as §3
Canis familiaris [18] = assay: Percent increase in dP/dtmax (positive inotropic activity) in anesthetized dog after administration of 2 micro mg/kg Intravenously; format: functional, Canis lupus familiaris; summary of the method: as §1
Canis familiaris [19] = assay: Relative inotropic response (2 ug/kg Intravenously) to that of 4-[4-[2-(1,1-dioxo-2-isothiazolidinyl)ethyl]-1-piperidinyl]-6,7-dimethoxyquinazoline (5- ug/kg), in dog; format: functional, Canis lupus familiaris; summary of the method: as §2
[20] = Dissociation constant was determined; format: physicochemical
Canis familiaris [21] = assay: Relative inotropic response (250 ug/kg Intravenously) to that of 4-[4-[2-(1,1-dioxo-2-isothiazolidinyl)ethyl]-1-piperidinyl]-6,7-dimethoxyquinazoline (5- ug/kg), in dog; format: functional, Canis lupus familiaris; summary of the method: as §2
Canis familiaris [22] = assay: Cardiac contractility (decrease in the QA interval) in conscious dog 1 hour after oral administration (dose 0.25 mg/kg); format: functional, Canis lupus familiaris; summary of the method: as §3
Canis familiaris [23] = assay: Relative inotropic response (25 ug/kg Intravenously) to that of 4-[4-[2-(1,1-dioxo-2-isothiazolidinyl)ethyl]-1-piperidinyl]-6,7-dimethoxyquinazoline ([…]), in dog; format: functional, Canis lupus familiaris; summary of the method: as §2
Canis familiaris [24] = assay: Cardiac contractility (decrease in the QA interval) in conscious dog, 3 hours after oral administration (dose 0.25 mg/kg); format: functional, Canis lupus familiaris; summary of the method: as §3
Canis familiaris [25] = assay: Percent increase in dP/dtmax (positive inotropic activity) in anesthetized dog after administration of 25 ug/kg Intravenously; format: functional, Canis lupus familiaris; summary of the method: as §1

Q: Which results are given for `CC1CC(O)=NN=C1c1ccc(-n2ccnc2)cc1.Cl` (configuration not stated)?
A: Increase in dP/dtmax (Canis familiaris [1]): 100%; Relative potency (Canis familiaris [2]): 1.6

Q: For `Cc1cn(-c2cc(C)c3c(c2)CN2C(=N3)NC(=O)C2(C)C)c(C)n1`, which “Increase in dP/dtmax” value (Canis familiaris [3]) is on record?
A: 20%

Q: For `Cc1cn(-c2cc(C)c3c(c2)CN2C(=N3)NC(=O)C2C)c(C)n1` (configuration not stated), which “Increase in dP/dtmax” value (Canis familiaris [4]) is on record?
A: 12%

Q: What about the “Decrease in the QA interval” value (Canis familiaris [5]) of the same compound?
A: 9 ms

Q: What about the “Decrease in the QA interval” value (Canis familiaris [6]) of the same compound?
A: 15 ms

Q: And the Relative inotropic potency (Canis familiaris [7])?
A: 0.9

Q: With `O=C1CN2Cc3cc(-n4cncn4)ccc3N=C2N1` as the compound, how does the Relative inotropic potency (Canis familiaris [8]) read?
A: 1.7

Q: And the “Increase in dP/dtmax” value (Canis familiaris [1])?
A: 63%

Q: What does the source list for `Cc1cn(-c2ccc3c(c2)CN2CC(=O)NC2=N3)c(C)n1`?
A: Relative inotropic potency (Canis familiaris [9]): 1.9; Increase in dP/dtmax (Canis familiaris [10]): 30%; Decrease in the QA interval (Canis familiaris [5]): 6 ms; Decrease in the QA interval (Canis familiaris [6]): 10 ms

Q: What does the source list for `Cc1cc(-n2cncn2)cc2c1NC1=NC(=O)CN1C2`?
A: Decrease in the QA interval (Canis familiaris [11]): 8 ms; Relative inotropic potency (Canis familiaris [8]): 3.2; Increase in dP/dtmax (Canis familiaris [1]): 76%; Decrease in the QA interval (Canis familiaris [12]): 12 ms

Q: What does the source list for `Cc1ccc(-c2ccc3c(c2)C(C)N2CC(=O)N=C2N3)c(C)n1` (configuration not stated)?
A: Decrease in the QA interval (Canis familiaris [11]): 13 ms; Relative inotropic potency (Canis familiaris [8]): 1.6; Increase in dP/dtmax (Canis familiaris [1]): 50%; Decrease in the QA interval (Canis familiaris [12]): 9 ms

Q: For `Cc1ccc(-c2ccc3c(c2)CN2CC(=O)NC2=N3)c(C)n1`, which “Decrease in the QA interval” value (Canis familiaris [5]) is on record?
A: 14 ms

Q: And the “Decrease in the QA interval” value (Canis familiaris [6])?
A: 15 ms

Q: What about the “Increase in dP/dtmax” value (Canis familiaris [1]) of the same compound?
A: 29%

Q: What about the Relative potency (Canis familiaris [13]) of the same compound?
A: 1.3

Q: Which results are given for `Cc1cc(-n2cnnc2)cc2c1NC1=NC(=O)CN1C2`?
A: Increase in dP/dtmax (Canis familiaris [1]): 24%; Relative potency (Canis familiaris [13]): 0.5

Q: Which “Increase in dP/dtmax” value (Canis familiaris [4]) does the source give for `Cc1ccc(-c2cc(C)c3c(c2)CN2CC(=O)NC2=N3)c(C)n1` here?
A: 30%

Q: What about the “Decrease in the QA interval” value (Canis familiaris [11]) of the same compound?
A: 15 ms

Q: What about the “Decrease in the QA interval” value (Canis familiaris [12]) of the same compound?
A: 15 ms

Q: What about the Relative inotropic potency (Canis familiaris [7]) of the same compound?
A: 2.7

Q: Which results are given for `Cc1cn(-c2cc(C)c3c(c2)CN2CC(=O)NC2=N3)c(C)n1`?
A: Increase in dP/dtmax (Canis familiaris [14]): 50%; Decrease in the QA interval (Canis familiaris [15]): 15 ms; Increase in dP/dtmax (Canis familiaris [16]): 20%; Decrease in the QA interval (Canis familiaris [17]): 5 ms; Increase in dP/dtmax (Canis familiaris [18]): 23%; Relative inotropic potency (Canis familiaris [19]): 7.8

Q: Which results are given for `O=C1CN2Cc3ccccc3N=C2N1`?
A: Increase in dP/dtmax (Canis familiaris [3]): 24%; pKa [20]: 10.9; Relative inotropic potency (Canis familiaris [21]): 0.1

Q: With `Cc1[nH]c(=O)c(C#N)cc1-c1ccncc1` [MILRINONE] as the compound, how does the “Decrease in the QA interval” value (Canis familiaris [22]) read?
A: 13 ms

Q: What about the Relative potency (Canis familiaris [23]) of the same compound?
A: 1.6

Q: What about the “Decrease in the QA interval” value (Canis familiaris [24]) of the same compound?
A: 7 ms

Q: What about the “Increase in dP/dtmax” value (Canis familiaris [25]) of the same compound?
A: 46%

Q: Which pKa [20] does the source give for `Cc1cn(-c2cc(C)c3[nH]c(=O)ccc3c2)c(C)n1` [NANTERINONE] here?
A: 11.2

Q: With `C[C@@H]1C(=O)NC2=Nc3cccc(Cl)c3CN21` [QUAZINONE] as the compound, how does the “Increase in dP/dtmax” value (Canis familiaris [3]) read?
A: 66%

Q: And the Relative inotropic potency (Canis familiaris [21])?
A: 0.3
